MIC50, MIC90 and MIC data for 2 compounds are collected here from ChEMBL document CHEMBL1255376, “Comparative surveillance study of telavancin activity against recently collected gram-positive clinical isolates from across the United States” (2008).

Holding throughout (type): functional
In test [1] the test system is Enterococcus faecium. The test is described as follows: Antibacterial activity against vancomycin-resistant and teichoplanin-susceptible Enterococcus faecium clinical isolate by broth microdilution method. The procedure, abridged: (§1)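 MICs by CLSI broth microdilution in frozen trays pre-loaded with serial dilutions of each agent. Quality-control strains run in parallel: E. faecalis ATCC 29212 and ATCC 51299, S. aureus ATCC 29213, S. pneumoniae ATCC 49619. Comparator susceptibility categories follow CLSI breakpoints. Methicillin resistance in staphylococci assigned from the oxacillin MIC.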

Test [2] relates to Enterococcus faecalis. The test is described as follows: Antibacterial activity against vancomycin- and teichoplanin-nonsusceptible Enterococcus faecalis clinical isolate by broth microdilution method. The procedure, abridged: as §1
Test [3] has as its system Enterococcus faecalis. Description: Antibacterial activity against vancomycin-susceptible Enterococcus faecalis clinical isolate by broth microdilution method. The procedure, abridged:
as §1

Test [4] relates to Enterococcus faecalis. Description: Antibacterial activity against vancomycin-resistant and teichoplanin-susceptible Enterococcus faecalis clinical isolate by broth microdilution method. The procedure, abridged:
as §1

The subject of test [5] is Enterococcus faecium. The test is described as follows: Antibacterial activity against vancomycin-susceptible Enterococcus faecium clinical isolate by broth microdilution method. The procedure, abridged: (§2)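 MIC by CLSI broth microdilution in frozen microtiter trays holding serial dilutions of each agent, prepared from standard laboratory powders. E. faecalis ATCC 29212 and ATCC 51299, S. aureus ATCC 29213 and S. pneumoniae ATCC 49619 run in parallel as quality-control strains. Comparator susceptibility interpreted with CLSI breakpoints.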

Test [6] deals with Enterococcus faecium. The test is described as follows: Antibacterial activity against vancomycin- and teichoplanin-nonsusceptible Enterococcus faecium clinical isolate by broth microdilution method. The method, boiled down:
as §1

The test system of test [7] is Streptococcus sp. Description: Antibacterial activity against Streptococcus sp. clinical isolate by broth microdilution method. The procedure, abridged: (§3)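 MIC by CLSI broth microdilution in frozen microtiter trays holding serial dilutions of each agent, prepared from standard laboratory powders. Comparator susceptibility interpreted with CLSI breakpoints.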
The subject of test [8] is Streptococcus pneumoniae. Description: Antibacterial activity against penicillin intermediate Streptococcus pneumoniae clinical isolate by broth microdilution method. The procedure, abridged: as §1
The nature of test [9]: Antibacterial activity against Streptococcus sp. Group C clinical isolate by broth microdilution method. The method, boiled down: as §2
The test system of the next test is Streptococcus oralis. Description: Antibacterial activity against Streptococcus oralis clinical isolate by broth microdilution method. The procedure, abridged: as §2
The subject of test [10] is Streptococcus pneumoniae. Description: Antibacterial activity against penicillin resistant Streptococcus pneumoniae clinical isolate by broth microdilution method. The method, boiled down:
as §1

The next test deals with Streptococcus sanguinis. The test is described as follows: Antibacterial activity against Streptococcus sanguinis clinical isolate by broth microdilution method. The procedure, abridged: as §2
The test system of the next test is Streptococcus equinus. The test is described as follows: Antibacterial activity against Streptococcus bovis clinical isolate by broth microdilution method. The method, boiled down:
as §2

The next test relates to Streptococcus agalactiae. Description: Antibacterial activity against Streptococcus agalactiae clinical isolate by broth microdilution method. The method, boiled down: as §2
The test system of test [11] is Streptococcus intermedius. The test is described as follows: Antibacterial activity against Streptococcus intermedius clinical isolate by broth microdilution method. The method, boiled down:
as §2

The test system of test [12] is Streptococcus pneumoniae. Description: Antibacterial activity against penicillin susceptible Streptococcus pneumoniae clinical isolate by broth microdilution method. The procedure, abridged:
as §1

The subject of a further test is Streptococcus mitis. Description: Antibacterial activity against Streptococcus mitis clinical isolate by broth microdilution method. The method, boiled down: as §2
The test system of a further test is Streptococcus pyogenes. The test is described as follows: Antibacterial activity against Streptococcus pyogenes clinical isolate by broth microdilution method. The method, boiled down: as §2
Test [13] is described as follows: Antibacterial activity against Streptococcus sp. Group G clinical isolate by broth microdilution method. The procedure, abridged:
as §2

For test [14], the system named is Streptococcus sp. The test is described as follows: Antibacterial activity against Streptococcus sp. Group F clinical isolate by broth microdilution method. The procedure, abridged: as §3
Test [15] deals with Streptococcus constellatus. The test is described as follows: Antibacterial activity against Streptococcus constellatus clinical isolate by broth microdilution method. The procedure, abridged: as §2

SMILES strings stand for the structures. In brackets after ≈: the same amount, converted by molar mass.

With `CC1(C)S[C@@H]2[C@H](NC(=O)[C@H](N)c3ccccc3)C(=O)N2[C@H]1C(=O)O` [AMPICILLIN], the MIC50 with Enterococcus faecium [1] was found to be 128 mg/L (≈ 366 µM); with Enterococcus faecalis [2], 1 mg/L (≈ 2.86 µM); in the test with Enterococcus faecalis [3] it was 1 mg/L (≈ 2.86 µM); with Enterococcus faecium [5], 128 mg/L (≈ 366 µM); against Enterococcus faecium [6], 128 mg/L (≈ 366 µM). Further, the MIC90 was 2 mg/L (≈ 5.72 µM) against Enterococcus faecalis [2], 1 mg/L (≈ 2.86 µM) in the test with Enterococcus faecalis [3], above 128 mg/L with Enterococcus faecium [5] and above 128 mg/L in the test on Enterococcus faecium [6]. This compound also showed a minimal inhibitory concentration (MIC) with Enterococcus faecalis [4] of 0.5 mg/L (≈ 1.43 µM).
Turning to `C[C@H]1COc2c(N3CCN(C)CC3)c(F)cc3c(=O)c(C(=O)O)cn1c23.C[C@H]1COc2c(N3CCN(C)CC3)c(F)cc3c(=O)c(C(=O)O)cn1c23.O` [LEVOFLOXACIN], the MIC50 (in the test with Streptococcus sp. [7]; with Streptococcus pneumoniae [8]; in test [9]; in the test on Streptococcus oralis; against Streptococcus pneumoniae [10]; with Streptococcus sanguinis) was 0.5 mg/L throughout. Also, the MIC50 against Streptococcus equinus was 0.5 mg/L; against Streptococcus agalactiae it was 0.5 mg/L; in test [11], 0.5 mg/L; in the test with Streptococcus pneumoniae [12], 1 mg/L; against Streptococcus mitis, 0.5 mg/L; in the test on Streptococcus pyogenes, 0.5 mg/L. Moreover, the MIC50 (in test [13]; against Streptococcus sp. [14]; in [15]) was 0.5 mg/L each time. For the same compound, the MIC90 in the test with Streptococcus sp. [7] is 1 mg/L; against Streptococcus pneumoniae [8], 1 mg/L; in test [9] it was 0.5 mg/L; against Streptococcus oralis, 1 mg/L; in the test on Streptococcus pneumoniae [10], 1 mg/L; in the test on Streptococcus sanguinis, 1 mg/L. Moreover, the MIC90 (against Streptococcus equinus; in the test on Streptococcus agalactiae; in [11]; in the test with Streptococcus pneumoniae [12]; against Streptococcus mitis; in the test on Streptococcus pyogenes) was 1 mg/L throughout. In addition, the MIC90 turned out to be 0.5 mg/L in test [13], 0.5 mg/L against Streptococcus sp. [14] and 1 mg/L in [15].
